Assay outcomes from PubChem BioAssay.
GASC1 inh = blocks human GASC-1 (KDM4C) demethylase activity; inhibition, % at 12.5 µM; 0.15% of 96,000 active; GST-KDM4C 2-372, H3K9me3 peptide, LANCE TR-FRET;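 active = mean replicate inhibition above about 25%, with at least 55% of replicates also reaching it, limit read from the data, passing the limit was not always enough; inconclusive = only one of those two conditions met; inactive = neither condition met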
Target sequence (Q9H3R0 2-372 limits assumed): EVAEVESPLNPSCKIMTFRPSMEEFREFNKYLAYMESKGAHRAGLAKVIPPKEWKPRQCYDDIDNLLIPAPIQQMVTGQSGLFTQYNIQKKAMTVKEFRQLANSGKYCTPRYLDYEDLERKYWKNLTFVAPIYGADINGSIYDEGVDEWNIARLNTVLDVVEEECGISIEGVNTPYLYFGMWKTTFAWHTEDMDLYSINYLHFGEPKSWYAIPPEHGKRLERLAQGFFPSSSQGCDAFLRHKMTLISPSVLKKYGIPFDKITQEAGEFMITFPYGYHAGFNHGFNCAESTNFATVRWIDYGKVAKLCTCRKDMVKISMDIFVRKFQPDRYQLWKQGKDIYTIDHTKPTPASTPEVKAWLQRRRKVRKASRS
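System – N-terminal GST-fused human GASC-1 (KDM4C) fragment, residues 2-372 · Input – enzyme final amount 10 nM · Technique – LANCE TR-FRET, Eu antibody, ULight-streptavidin, EDTA, ex 340 nm, em 618/671 nm · Medium – HEPES buffer, pH 7.5, plus ascorbate · Incubation – enzyme reaction 30 min, then detection 60 min, both room temperature · Reagent – H3K9me3 peptide with Fe(II)/2OG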
Pf Dd2 inh = P. falciparum Dd2 growth inhibition | SYBR Green, 72 h; stronger effect = lower value | activity change, % at 10 µM | 2.3% of 94,000 active; in the data active = activity change below about -80%; inconclusive = no clear call, values can overlap the other calls
T cruzi growth-1 = inhibitors of T. cruzi proliferation | T. cruzi beta-gal in NIH3T3, GalScreen luminescence, 90 h | AID 624255 | inhibition, % at 8.34 µM | 5.9% of 77,000 active;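 active = mean inhibition above about 93%, with at least 55% of replicates each passing it, limit read from the data, passing the limit was not always enough; inconclusive = only one of those two conditions holds; inactive = neither condition holds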
IDH1 R132H inh = blocks human IDH1 R132H reductase activity; O75874; diaphorase/resazurin fluorescence, 60 min; inhibition, % at 10 µM; 0.18% of 70,000 active; AID 624101; in the data active = inhibition above about 34%; inconclusive = no clear call, values can overlap the other calls; inactive = below about 11%;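 also: 0% = DMSO and 100% = no enzyme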
Target sequence (O75874 whole entry R132H): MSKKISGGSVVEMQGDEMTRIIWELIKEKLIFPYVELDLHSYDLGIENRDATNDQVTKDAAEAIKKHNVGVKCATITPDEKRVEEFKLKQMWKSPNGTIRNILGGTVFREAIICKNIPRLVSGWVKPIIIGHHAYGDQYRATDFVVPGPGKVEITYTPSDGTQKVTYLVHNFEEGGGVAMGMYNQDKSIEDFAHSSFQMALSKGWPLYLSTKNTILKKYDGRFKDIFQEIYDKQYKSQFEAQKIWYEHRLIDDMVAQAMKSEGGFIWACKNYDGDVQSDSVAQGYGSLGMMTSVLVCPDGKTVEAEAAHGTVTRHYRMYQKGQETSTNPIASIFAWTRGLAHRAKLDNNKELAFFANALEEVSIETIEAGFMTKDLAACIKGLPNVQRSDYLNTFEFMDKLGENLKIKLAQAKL
T cruzi growth-2 = blocks T. cruzi growth in NIH3T3 host cells; 72% of 5,600 active; shares compounds with T cruzi growth-1; T. cruzi beta-gal in NIH3T3, GalScreen luminescence, 90 h; inhibition, % at 8.35 µM;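 active = mean replicate inhibition above about 95% and at least 55% of replicates individually reaching it, limit read from the data; inconclusive = only one of the two criteria is met; inactive = neither criterion is met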
T cruzi growth-3 = blocks T. cruzi growth in NIH3T3 host cells; shares compounds with T cruzi growth-1; T. cruzi beta-gal in NIH3T3, GalScreen luminescence, 90 h; inhibition, % at 2.09 µM; 21% of 5,600 active; AID 651740;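 active = mean inhibition above about 95%, with at least 55% of replicates also reaching it, limit read from the data; inconclusive = meets just one of the two conditions; inactive = meets neither condition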;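 also: plate controls were neutral control median for no effect and positive control median for full effect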
NIH3T3 tox = cytotoxicity in mouse NIH/3T3 fibroblasts; shares compounds with T cruzi growth-1; NIH/3T3 viability, CellTiter-Glo ATP luminescence, 90 h; cytotoxicity (signal decrease), % at 8.35 µM; 14% of 5,600 active; AID 651742;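 active = mean signal decrease across replicates above about 35% based on untreated-well scatter, with enough replicates individually passing, limit read from the data; inconclusive = no rule stated though some were filed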;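 also: 0% = median of neutral control wells and 100% = median of positive control wells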
NIH3T3 tox 2 = NIH/3T3 (mouse) viability loss. shares compounds with T cruzi growth-1. NIH/3T3 viability, CellTiter-Glo ATP luminescence, 90 h. inhibition, % at 24.9 µM. 56% of 5,600 active;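 active = mean loss of cell viability signal at or above a set limit, and enough replicates individually reaching it; inconclusive = meets only the mean limit or only the replicate share; inactive = meets neither condition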;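 also: 0% = median of neutral control wells and 100% = median of positive control wells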
* hit, by the source's call; u = inconclusive; x = no result shown; + = active, no number. Shown are actives, neighbours in structure and some others; about 5.8% of the full set was active somewhere.

SMILES | GASC1 inh | Pf Dd2 inh | T cruzi growth-1 | IDH1 R132H inh | T cruzi growth-2 | T cruzi growth-3 | NIH3T3 tox | NIH3T3 tox 2
CN(C)C(=O)c1ccc(-c2ccc([C@H]3[C@@H](CO)N4CCCCN(Cc5cccnc5)C[C@H]34)cc2)cc1 | -0.4 | -7.0 | u | x | 104.2* | 91.0 | 2.9 | -6.8
CCCNC(=O)[C@@H]1[C@@H](CO)[C@@H]2Cn3c(cccc3=O)[C@@H]2N1CC1CCCCC1 | 2.6 | 2.4 | 1.6 | x | x | x | x | x
COc1ccc(S(=O)(=O)Nc2ccc3c(c2)C(=O)N([C@@H](C)CO)C[C@H](C)[C@@H](CN(C)S(=O)(=O)c2ccc(OC)cc2)OCCCC[C@H](C)O3)cc1 | -3.3 | -77.9 | u | 2.4 | 104.2* | 53.0 | 19.3 | -1.7
C[C@@H]1CN([C@H](C)CO)C(=O)Cc2cc(NS(=O)(=O)c3cn(C)cn3)ccc2O[C@@H]1CN(C)Cc1ccccc1 | 1.9 | -4.9 | 38.8 | 1.8 | x | x | x | x
CCC(=O)N(C)C[C@@H]1Oc2cc(C#CCC3CCCC3)ccc2S(=O)(=O)N([C@H](C)CO)C[C@H]1C | -2.2 | -64.2 | 94.0 | 0.1 | x | x | x | x
C[C@@H]1CN([C@@H](C)CO)C(=O)Cc2cc(NC(=O)Cc3ccccc3)ccc2O[C@@H]1CN(C)S(=O)(=O)c1ccc(Cl)cc1 | -0.3 | -49.7 | 8.8 | -6.2 | x | x | x | x
C[C@@H]1CN([C@H](C)CO)C(=O)c2cc(/C=C/c3ccccc3)cnc2O[C@H]1CN(C)Cc1ccc2c(c1)OCO2 | -0.1 | -62.0 | 121.4* | -0.6 | 100.2* | u | 38.4* | 104.3*
Cc1ccc(-c2ccc([C@@H]3[C@H]4CN(C(=O)Nc5ccccc5)CCCCN4[C@H]3CO)cc2)cc1 | 1.2 | 6.9 | u | x | u | 95.0 | 33.2 | 103.4*
CC(C)C#Cc1ccc([C@H]2[C@H](CO)N3CCCCN(S(=O)(=O)Cc4ccccc4)C[C@@H]23)cc1 | 0.0 | -16.5 | 108.8* | x | 105.6* | 66.3 | 19.9 | 103.6*
CN1CCN(C(=O)[C@H]2[C@H](CO)[C@H]3Cn4c(cccc4=O)[C@@H]2N3Cc2ccncc2)CC1 | 1.2 | x | + | x | -17.4 | -2.2 | -2.6 | -13.7
C[C@H]1CN([C@@H](C)CO)C(=O)c2cccc(NC(=O)Nc3ccc(C(F)(F)F)cc3)c2O[C@H]1CN(C)Cc1ccc(Cl)c(Cl)c1 | -1.8 | -32.4 | u | x | 98.3* | 105.3* | 12.5 | 103.4*
Cc1ccccc1S(=O)(=O)N1CCCCN2[C@@H](CO)[C@H](c3ccc(-c4cccnc4)cc3)[C@@H]2C1 | u | -25.2 | 101.8* | x | 102.1* | 71.1 | 29.7 | 38.2*
COc1ccc2c3c(n(C)c2c1)[C@@H](CO)N(C(=O)C1CCC1)CC31CCN(Cc2cccc(F)c2)CC1 | -0.1 | -71.9 | x | x | x | x | x | x
C[C@H]1CN([C@@H](C)CO)S(=O)(=O)c2ccc(/C=C/c3ccccc3)cc2O[C@@H]1CN(C)C(=O)Nc1cccc(F)c1 | 0.6 | -19.2 | 125.3* | 2.2 | 95.1* | 100.3* | u | 47.1*
Cc1ccc(S(=O)(=O)N(C)C[C@@H]2OCCCC[C@H](C)Oc3ccc(NC(=O)c4ccccc4)cc3C(=O)N([C@H](C)CO)C[C@@H]2C)cc1 | 0.3 | -71.7 | 95.3* | -1.6 | 104.3* | 55.3 | -14.2 | u
C[C@@H]1CN([C@H](C)CO)C(=O)c2cc(NC(=O)Nc3ccc(F)cc3)ccc2O[C@@H](C)CCCCO[C@H]1CN(C)C(=O)Nc1ccc(C(F)(F)F)cc1 | 0.1 | -35.3 | 82.8 | 7.2 | x | x | x | x
CC(C)CC#Cc1ccc2c(c1)O[C@@H](CN(C)C(=O)Cc1ccncc1)[C@H](C)CN([C@@H](C)CO)S2(=O)=O | 2.7 | -82.1* | 99.8* | 13.4 | 98.5* | 25.0 | 15.0 | 23.3
CO[C@H](CN(C)C(=O)c1ccccc1F)[C@H](C)CN([C@@H](C)CO)S(=O)(=O)c1ccccc1 | 1.6 | 10.3 | -0.8 | -0.1 | x | x | x | x
O=S(=O)(c1ccccc1F)N1CCCCN2[C@H](CO)[C@H](c3ccc(-c4ccncc4)cc3)[C@H]2C1 | -0.7 | -16.1 | 101.7* | x | 104.9* | 35.4 | 9.4 | 0.2
O=C(C[C@H]1CC[C@@H]2[C@H](COC[C@H](O)CN2CCc2ccccc2)O1)NCc1ccccc1 | 0.1 | 10.5 | 23.1 | x | x | x | x | x
COCC#Cc1cnc2c(c1)C(=O)N([C@@H](C)CO)C[C@@H](C)[C@H](CN(C)C(=O)C1CC1)O2 | -1.1 | 34.0 | 111.9* | x | 39.4 | 1.8 | 23.9 | u
CO[C@@H](CN(C)S(=O)(=O)c1cccc(Cl)c1)[C@@H](C)CN([C@H](C)CO)S(=O)(=O)c1cccc(Cl)c1 | -2.3 | -21.9 | 90.7 | -0.4 | x | x | x | x
C[C@@H]1CCCCO[C@@H](CN(C)S(=O)(=O)c2ccc(Cl)cc2)[C@H](C)CN([C@@H](C)CO)C(=O)c2cc(NC(=O)NC3CCCCC3)ccc2O1 | 15.9 | x | 100.4* | x | 110.7* | 84.7 | 8.9 | 10.6
COc1cc2c(cc1OC)C(c1ccc(N)cc1)=NNC(=O)C2 | x | x | x | 0.4 | x | x | x | x
CCC(=O)N(C)C[C@H]1Oc2cc(C#CCC3CCCC3)ccc2S(=O)(=O)N([C@@H](C)CO)C[C@H]1C | -0.7 | -46.4 | 119.3* | 0.0 | 98.3* | 89.0 | 27.3 | 104.9*
SMILES | GASC1 inh | Pf Dd2 inh | T cruzi growth-1 | IDH1 R132H inh | T cruzi growth-2 | T cruzi growth-3 | NIH3T3 tox | NIH3T3 tox 2
C[C@H](CO)N1C[C@H](C)[C@H](CN(C)C(=O)Nc2cccc3ccccc23)Oc2ncc(-c3cc4ccccc4o3)cc2C1=O | 1.1 | -49.1 | u | 0.2 | 102.2* | 89.1 | 45.3* | 101.9*
O=C(Nc1ccc(-c2ccccc2)cc1)[C@H]1[C@H](CO)[C@H]2Cn3c(cccc3=O)[C@H]2N1CC1CCCCC1 | -0.9 | -18.4 | u | x | 85.3 | 110.2* | 19.9 | 106.9*
C[C@@H]1CN([C@H](C)CO)S(=O)(=O)c2ccc(-c3cccc(C#N)c3)cc2O[C@@H]1CN(C)C(=O)c1ccc(F)cc1 | 1.7 | -13.8 | 101.1* | 0.5 | 101.6* | 83.3 | u | 88.3*
C[C@@H](O)C#Cc1ccc([C@H]2[C@H]3CN(C(=O)c4ccncc4)CCCCN3[C@H]2CO)cc1 | 0.5 | -5.0 | u | x | u | -7.0 | 6.9 | 12.6
O=C(c1ccc2c(c1)OCO2)N1CCCCN2[C@H](CO)[C@H](c3ccc(-c4ccccc4)cc3)[C@@H]2C1 | 0.3 | -49.2 | 56.6 | x | x | x | x | x
C[C@H]1CN([C@@H](C)CO)C(=O)c2cc(NS(=O)(=O)c3ccc(F)cc3)ccc2O[C@@H]1CN(C)S(=O)(=O)c1ccc(Cl)cc1 | -0.8 | -20.6 | 26.5 | -0.8 | x | x | x | x
